This is an account of results in BindingDB's records for doi:10.1021/jm00130a016 (American Cyanamid, 1989).

The first test addresses T1, Sterol O-acyltransferase 1 (Homo sapiens, UniProt P35610).
T1 sequence (P35610 whole entry): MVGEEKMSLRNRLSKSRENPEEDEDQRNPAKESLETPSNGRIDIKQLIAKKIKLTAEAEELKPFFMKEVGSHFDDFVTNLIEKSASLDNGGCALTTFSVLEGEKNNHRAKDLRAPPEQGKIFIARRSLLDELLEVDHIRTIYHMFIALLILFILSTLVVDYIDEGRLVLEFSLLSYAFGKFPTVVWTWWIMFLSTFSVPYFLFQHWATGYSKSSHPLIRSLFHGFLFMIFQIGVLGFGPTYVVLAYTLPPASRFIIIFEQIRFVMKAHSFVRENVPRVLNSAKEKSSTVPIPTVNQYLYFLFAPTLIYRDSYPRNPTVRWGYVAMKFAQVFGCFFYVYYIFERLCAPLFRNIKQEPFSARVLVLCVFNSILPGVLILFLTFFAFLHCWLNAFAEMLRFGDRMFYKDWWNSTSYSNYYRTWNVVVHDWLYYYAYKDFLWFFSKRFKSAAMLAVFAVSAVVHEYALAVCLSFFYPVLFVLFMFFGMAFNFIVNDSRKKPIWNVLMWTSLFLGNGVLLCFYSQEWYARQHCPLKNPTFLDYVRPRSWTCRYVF
The test can be described thus: In vitro inhibitory concentration against […] derived from smooth muscle cells from thoracic aorta of monkeys.
The compound `CCCCCCCN(Cc1ccco1)C(=O)Nc1cc(C)c(C)cc1C` returned an IC50 of 0.14 µM.

A further test concerns the target T2, Sterol O-acyltransferase 1 (Rattus norvegicus, UniProt O70536).
T2 sequence (O70536 whole entry): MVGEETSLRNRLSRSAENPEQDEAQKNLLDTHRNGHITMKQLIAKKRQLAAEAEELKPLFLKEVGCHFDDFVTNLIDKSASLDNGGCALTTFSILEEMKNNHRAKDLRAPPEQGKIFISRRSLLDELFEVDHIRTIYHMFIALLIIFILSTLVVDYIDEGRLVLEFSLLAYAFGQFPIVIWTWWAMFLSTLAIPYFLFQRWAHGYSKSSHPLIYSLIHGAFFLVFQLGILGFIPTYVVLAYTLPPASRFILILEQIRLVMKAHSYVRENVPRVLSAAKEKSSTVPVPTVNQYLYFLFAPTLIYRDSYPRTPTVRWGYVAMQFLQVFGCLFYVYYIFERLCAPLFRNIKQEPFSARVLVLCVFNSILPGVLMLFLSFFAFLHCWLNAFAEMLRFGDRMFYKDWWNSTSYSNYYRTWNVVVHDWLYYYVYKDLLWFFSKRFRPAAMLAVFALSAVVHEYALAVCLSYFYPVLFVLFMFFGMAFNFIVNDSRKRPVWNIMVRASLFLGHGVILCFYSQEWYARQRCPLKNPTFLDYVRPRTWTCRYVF
The test can be described thus: In vitro inhibitory concentration against […] derived from rat adrenals.
`CCCCCCCN(Cc1ccco1)C(=O)Nc1cc(C)c(C)cc1C`: inhibition was half-maximal at 2.24 µM (IC50).

The target of a further test is T1, Sterol O-acyltransferase 1. As to the kind of experiment: In vitro inhibitory concentration against acyl coenzyme A:cholesterol acyltransferase derived from smooth muscle cells from thoracic aorta of monkeys. In a few lines: (§1)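 Aortic smooth-muscle cells from African green monkey thoracic aorta, grown 48 h in DMEM/10% FCS with LDL from hypercholesterolemic monkeys plus graded compound concentrations (methanol). Albumin-bound [14C]oleate then added for 2.5 h; cells trypsinized, Folch lipid extraction, [14C]cholesteryl esters isolated by TLC and counted by scintillation; IC50 derived.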
Compound `CCCCN(CCCC)C(=O)Nc1ccc(C)c(Cl)c1` came in with an IC50 of 12.8 µM.

Regarding `CCCCN(Cc1ccccc1)C(=O)Nc1c(Cl)cc(Cl)cc1Cl`, the IC50 stood at 3.62 µM. Compound `CC(C)(C)CCN(Cc1cccs1)C(=O)Nc1c(Cl)cc(Cl)cc1Cl` registered an IC50 of 2.62 µM.

Regarding `CC(C)(C)CCN(Cc1cccs1)C(=O)Nc1ccc(F)cc1F`, half-maximal inhibition (IC50) required 17 µM.

In turn, `CCCCN(Cc1ccccc1)C(=O)Nc1ccc(C)cc1C` displayed a half-inhibitory concentration (IC50) of 1.83 µM. The same measure, in the same setting: the figure for `O=C(Nc1cccc(Cl)c1)N(Cc1ccccc1)Cc1ccccc1` is 39.9 µM; for `Cc1c(Cl)cccc1NC(=O)N(CCC(C)(C)C)Cc1cccs1` it is 6.3 µM; for `CCCCN(CCCC)C(=O)Nc1cccc(C)c1` it is 24 µM.

The next test addresses T1, Sterol O-acyltransferase 1. The test can be described thus: In vitro inhibitory concentration against ACAT derived from smooth muscle cells from thoracic aorta of monkeys. In a few lines: as §1
Regarding `CCCCN(C(=O)Nc1ccc(C)cc1C)c1ccccc1`, it took 26.9 µM to reach half-maximal inhibition (IC50). Still for that read-out and setting: the figure for `Cc1cc(C)c(NC(=O)N(Cc2ccccc2)Cc2ccccc2)cc1C` is 1.08 µM.
